EC50 and Activity data for 31 compounds are collected here from ChEMBL document CHEMBL4422628, “Discovery of first-in-class thiazole-based dual FFA1/PPARδ agonists as potential anti-diabetic agents” (Eur J Med Chem, 2019).

Molecules are shown by their SMILES.

Holding throughout (type): cell-based
The target in assay [1] is T1, Peroxisome proliferator-activated receptor delta (Homo sapiens, UniProt Q03181).
T1 sequence (Q03181 whole entry): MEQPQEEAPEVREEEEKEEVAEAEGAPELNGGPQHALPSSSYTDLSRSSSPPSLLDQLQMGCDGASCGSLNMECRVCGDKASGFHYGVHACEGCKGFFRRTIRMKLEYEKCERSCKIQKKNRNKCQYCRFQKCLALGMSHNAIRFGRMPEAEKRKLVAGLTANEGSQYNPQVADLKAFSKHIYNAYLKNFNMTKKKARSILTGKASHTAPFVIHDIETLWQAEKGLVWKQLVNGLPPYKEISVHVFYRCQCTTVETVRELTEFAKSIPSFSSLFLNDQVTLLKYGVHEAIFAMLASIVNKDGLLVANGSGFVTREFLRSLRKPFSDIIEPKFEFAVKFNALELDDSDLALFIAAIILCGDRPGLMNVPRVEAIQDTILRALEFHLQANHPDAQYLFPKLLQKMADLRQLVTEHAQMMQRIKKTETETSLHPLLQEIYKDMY
The assay can be described thus: Transactivation of GAL4-fused human PPARdelta LBD expressed in HEK293 cells after 18 hrs by luciferase reporter gene assay. A general note: A reporter such as luciferase makes a cellular process visible.

Assay [2] deals with T2, Free fatty acid receptor 1 (Homo sapiens, UniProt O14842). In words: Agonist activity at human FFA1 receptor expressed in CHO cells by Fluo 4-AM dye based FLIPR assay. Put shortly: (§1)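 hFFA1-expressing CHO cells were loaded for 1 h at 37 °C with buffer containing 2.5 μg/mL Fluo 4-AM, 0.1% fatty acid-free BSA and 2.5 mmol/L probenecid. Compounds were added and calcium flux was read on FLIPR. Activity = (A–B)/(C–B)×100%, where A is the compound response, B the vehicle response and C the 10 μM γ-linolenic acid response.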
T2 sequence (O14842 whole entry): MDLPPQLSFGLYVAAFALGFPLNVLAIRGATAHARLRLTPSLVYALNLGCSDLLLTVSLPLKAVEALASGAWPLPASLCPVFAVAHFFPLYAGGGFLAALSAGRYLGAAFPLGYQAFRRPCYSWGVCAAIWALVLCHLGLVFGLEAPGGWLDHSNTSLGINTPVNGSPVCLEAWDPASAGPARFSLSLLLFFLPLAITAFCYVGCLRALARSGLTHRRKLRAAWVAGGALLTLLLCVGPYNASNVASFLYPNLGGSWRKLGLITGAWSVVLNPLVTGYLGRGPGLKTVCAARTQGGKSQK

Assay [3] addresses T3, Peroxisome proliferator-activated receptor delta (Homo sapiens) (UniProt Q03181).
T3 sequence (whole entry): T1 sequence (Q03181 whole entry)
In words: Transactivation of GAL4-fused human PPARdelta LBD expressed in HEK293 cells assessed as activity percentage at 10 uM after 18 hrs by luciferase reporter gene assay relative to control. In short, it runs like this:
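HepG2 or HEK293 cells were transfected with pBIND-PPARα, -δ or -γ (GAL4 fusion). Compounds at varying concentrations were incubated for 18 h. Cells were then lysed and firefly and renilla luciferase were read by dual-luciferase assay.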

Assay [4] has as its target T2, Free fatty acid receptor 1. The assay can be described thus: Agonist activity at human FFA1 receptor expressed in CHO cells assessed as activity percentage at 10 uM by Fluo 4-AM dye based FLIPR assay relative to control. In short, it runs like this: as §1

For orientation: EC50 means the midpoint of the concentration-response curve. Read a high EC50 as a need for much substance. Consider `Cc1nc(-c2ccc(C(F)(F)F)cc2)sc1COc1ccc(OCC(=O)O)c(F)c1`, for which the results for the EC50 in assay [1] and in assay [2] were 436 nM and 149 nM, respectively.

Regarding `Cc1nc(-c2ccccc2)sc1COc1ccc(OCC(=O)O)c(F)c1`, the figures for the EC50 in assay [1] and in assay [2] were 1320 nM and 374 nM, respectively.

As for `Cc1sc(-c2ccccc2)nc1CNc1ccc(OCC(=O)O)c(F)c1`, the Activity in assay [3] stood at 12%; in assay [4], 42%. Moreover, the EC50 in assay [1] and in assay [2] was greater than 10000 nM throughout.

As to `Cc1cc(OCc2nnc(-c3ccccc3)s2)ccc1OCC(=O)O`, the Activity in assay [3] came to 9%; in assay [4] it was 1%. For the same compound, the EC50 in assay [1] and in assay [2] was greater than 10000 nM each time.

For the compound `Cc1ccc(-c2nc(C)c(COc3ccc4c(c3)OCC4CC(=O)O)s2)cc1` (stereo not given), the EC50 in assay [1] was determined as 218 nM; in assay [2], 94 nM.

Consider `Cc1nc(-c2ccccc2)sc1COc1ccc(S(=O)(=O)CC(=O)O)cc1`, for which the EC50 is greater than 10000 nM in assay [1] and 370 nM in assay [2].

In the case of `Cc1cc(OCc2sc(-c3ccccc3)nc2C)ccc1OCC(=O)O`, the figures for the EC50 in assay [1] and in assay [2] were 1650 nM and greater than 10000 nM, respectively. Besides, in assay [4], the Activity stood at 13%.

As for `Cc1nc(-c2ccccc2)sc1COc1ccc2c(c1)OCC2CC(=O)O` (stereo not given), the EC50 in assay [1] amounted to 863 nM; in assay [2], 102 nM.

Consider `Cc1nc(-c2ccc(F)cc2)sc1COc1ccc(S(=O)(=O)CC(=O)O)cc1`, for which the EC50 is greater than 10000 nM in assay [1] and 253 nM in assay [2].

With `O=C(O)COc1ccc(OCc2ncc(-c3ccccc3)o2)cc1F`, the Activity was 8% in assay [3] and 2% in assay [4]. Further, the EC50 in assay [1] and in assay [2] was greater than 10000 nM each time.

Regarding `Cc1nc(-c2ccc(Cl)cc2)sc1COc1ccc2c(c1)OCC2CC(=O)O` (stereo not given), the EC50 in assay [1] was 264 nM; in assay [2], 105 nM.

For the compound `Cc1cc(OCc2csc(-c3ccccc3)n2)ccc1OCC(=O)O`, the Activity amounted to 35% in assay [3] and 5% in assay [4]. Further, the EC50 in assay [1] and in assay [2] was greater than 10000 nM throughout.

With `COc1ccc(-c2nc(C)c(COc3ccc4c(c3)OCC4CC(=O)O)s2)cc1` (stereo not given), the EC50 in assay [1] was 920 nM; in assay [2], 156 nM.

As to `Cc1cc(OCc2sc(-c3ccc(C(F)(F)F)cc3)nc2C)ccc1OCC(=O)O`, the values for the EC50 in assay [1] and in assay [2] were 315 nM and greater than 10000 nM, respectively.

Take `Cc1nc(-c2ccc(C(F)(F)F)cc2)sc1COc1ccc2c(c1)OCC2CC(=O)O` (stereo not given): the results for the EC50 in assay [1] and in assay [2] were 175 nM and 113 nM, respectively.

In the case of `[2H]C([2H])(Cc1ccc(OCc2sc(-c3ccc(C(F)(F)F)cc3)nc2C)cc1)C(=O)O`, the EC50 in assay [1] was found to be 376 nM; in assay [2] it was 325 nM.

Consider `Cc1cc(OCc2ncc(-c3ccccc3)o2)ccc1OCC(=O)O`, for which the values for the Activity in assay [3] and in assay [4] were 12% and 2%, respectively. Further, the EC50 in assay [1] and in assay [2] was greater than 10000 nM throughout.

On to `O=C(O)COc1ccc(OCc2nnc(-c3ccccc3)s2)cc1F`, for which the Activity was 4% in assay [3] and 19% in assay [4]. The EC50 in assay [1] and in assay [2] was greater than 10000 nM in each case.

For the compound `Cc1nc(-c2ccc(F)cc2)sc1COc1ccc(OCC(=O)O)c(F)c1`, the EC50 was determined as 729 nM in assay [1] and 112 nM in assay [2].

For the compound `O=C(O)COc1ccc(OCc2nc(-c3ccccc3)cs2)cc1F`, the Activity was found to be 11% in assay [3] and 15% in assay [4]. In addition, the EC50 in assay [1] and in assay [2] was greater than 10000 nM each time.

For the compound `Cc1nc(-c2ccc(F)cc2)sc1COc1ccc2c(c1)OCC2CC(=O)O` (stereo not given), the EC50 in assay [1] amounted to 306 nM; in assay [2], 79 nM.

With `[2H]C([2H])(Cc1ccc(OCc2sc(-c3ccc(F)cc3)nc2C)cc1)C(=O)O`, the values for the EC50 in assay [1] and in assay [2] were 529 nM and 251 nM, respectively.

Take `[2H]C([2H])(Cc1ccc(OCc2sc(-c3ccccc3)nc2C)cc1)C(=O)O`: the concentration giving a half-maximal response (EC50) came out at 972 nM in assay [1] and 590 nM in assay [2].

As to `O=C(O)COc1ccc(OCc2nnc(-c3ccccc3)o2)cc1F`, the Activity in assay [3] was found to be 3%; in assay [4], 6%. In addition, the EC50 in assay [1] and in assay [2] was greater than 10000 nM each time.

Take `Cc1nc(-c2cccc(F)c2)sc1COc1ccc(OCC(=O)O)c(F)c1`: the values for the EC50 in assay [1] and in assay [2] were 780 nM and 185 nM, respectively.

As for `Cc1ccc(-c2nc(C)c(COc3ccc(OCC(=O)O)c(F)c3)s2)cc1`, the EC50 was found to be 564 nM in assay [1] and 156 nM in assay [2].

With `Cc1sc(-c2ccccc2)nc1COc1ccc(OCC(=O)O)c(F)c1`, the Activity in assay [3] is 31%; in assay [4], 37%. Further, the EC50 in assay [1] and in assay [2] was greater than 10000 nM each time.

Turning to `Cc1cccc(-c2nc(C)c(COc3ccc(OCC(=O)O)c(F)c3)s2)c1`, the EC50 was 1160 nM in assay [1] and 247 nM in assay [2].

Take `O=C(O)COc1ccc(OCc2ncc(-c3ccccc3)s2)cc1F`: the figures for the Activity in assay [3] and in assay [4] were 23% and 31%, respectively. Also, the EC50 in assay [1] and in assay [2] was greater than 10000 nM throughout.

As for `Cc1nc(-c2ccccc2)oc1COc1ccc(OCC(=O)O)c(F)c1`, the results for the EC50 in assay [1] and in assay [2] were 2660 nM and 1350 nM, respectively.

Regarding `O=C(O)COc1ccc(OCc2csc(-c3ccccc3)n2)cc1F`, the values for the Activity in assay [3] and in assay [4] were 20% and 23%, respectively. The EC50 in assay [1] and in assay [2] was greater than 10000 nM throughout.
